In general, pIC50 refers to the negative decadic logarithm of the IC50, by convention in mol/L. What is called pKi is the Ki on a negative log10 scale, so that one unit is a factor of ten. By inhibition is commonly meant how much of the control response was suppressed.

From ChEMBL document CHEMBL1140096, “Discovery of novel nitrobenzothiazole inhibitors for Mycobacterium tuberculosis ATP phosphoribosyl transferase (HisG) through virtual screening” (J Med Chem, 2008) come the findings set out here.

pIC50, pKi: −log10 of the molar value. Active and inactive are the calls of the source. The rule behind the calls is not given here.

In experiment [1] the target is T1, ATP phosphoribosyltransferase (Mycobacterium tuberculosis, UniProt P9WMN1).
T1 sequence (P9WMN1 whole entry): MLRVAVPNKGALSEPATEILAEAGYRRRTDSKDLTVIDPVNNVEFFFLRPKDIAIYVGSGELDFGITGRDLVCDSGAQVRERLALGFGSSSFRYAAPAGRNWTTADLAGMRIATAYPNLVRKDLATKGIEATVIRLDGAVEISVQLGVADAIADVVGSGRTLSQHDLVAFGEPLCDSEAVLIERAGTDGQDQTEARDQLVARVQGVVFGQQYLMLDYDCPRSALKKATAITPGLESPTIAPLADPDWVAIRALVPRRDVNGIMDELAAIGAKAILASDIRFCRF
The experiment in a line: Inhibition of Mycobacterium tuberculosis HisG assessed as phosphoribosyl ATP production by spectrophotometry.

Experiment [2] addresses T2, ATP phosphoribosyltransferase (Mycobacterium tuberculosis) (UniProt P9WMN1).
T2 sequence (whole entry): T1 sequence (P9WMN1 whole entry)
In words: Inhibition of Mycobacterium tuberculosis HisG assessed as phosphoribosyl ATP production at 10 uM by spectrophotometry.

In experiment [3] the target is T2, ATP phosphoribosyltransferase (Mycobacterium tuberculosis). In words: Inhibition of Mycobacterium tuberculosis HisG assessed as phosphoribosyl ATP production at 1 uM by spectrophotometry.
Experiment [4] can be described thus: Inhibition of Escherichia coli HisG.
For experiment [5], the system named is Mycolicibacterium smegmatis. In words: Antimycobacterial activity against Mycobacterium smegmatis ATCC 700084 at 12 ug/mL. Type of experiment: functional, organism-based. The procedure, abridged: (§1)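 M. smegmatis ATCC 700084 pre-grown 2 days in 7H9 with 0.2% glucose and 0.05% Tween80, then plated on 7H10 agar (0.2% glycerol) containing compound at 1, 3, 6, 12 or 25 μg/ml. Plates were incubated 4 days at 37 °C and growth was judged by inspection. Controls were no-compound and DMSO plates, plus kanamycin 25 μg/ml.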

Experiment [6] concerns Mycolicibacterium smegmatis. In words: Antimycobacterial activity against Mycobacterium smegmatis ATCC 700084 at 25 ug/mL. It is filed as functional. The procedure, abridged:
as §1

Take `O=C(CC(NC(=O)c1ccccc1)c1ccccc1)Nc1nc2ccc([N+](=O)[O-])cc2s1` (configuration not stated): in experiment [1], the negative-log IC50 (pIC50) was 5.22 and the negative-log Ki (pKi) was 5.70. Further, in experiment [2], the inhibition amounted to 71%. Besides, the inhibition in experiment [3] came out at 35%.
Consider `CN(CC(=O)O)c1nc2cc([N+](=O)[O-])ccc2s1`, for which the inhibition in experiment [2] amounted to 15%.
Turning to `O=C(CSc1nnc(-c2ccccc2)c(-c2ccccc2)n1)Cc1nccs1`, in experiment [1], the pIC50 was 5.40 and the pKi is 5.70. In addition, the inhibition in experiment [2] worked out at 76%. In addition, the inhibition in experiment [3] came to 40%.
Consider `COc1ccc(COC(=O)C2=C(C)NC3=C(C(=O)CC(c4cccs4)C3)C2c2cccs2)cc1` (configuration not stated), for which the negative-log IC50 (pIC50) in experiment [1] is 5.00. Also, the inhibition in experiment [2] was determined as 50%.
Molecule `O=c1oc2ccccc2c(O)c1Cc1c(O)c2ccccc2oc1=O` [DICUMAROL] gave a pKi in experiment [4] of 4.30.
Consider `O=[N+]([O-])c1ccc2c(/N=N/c3ccc4ccccc4c3O)c(O)cc(S(=O)(=O)O)c2c1`, for which the negative logarithm of the IC50 (pIC50) in experiment [1] is 5.00. Further, the inhibition in experiment [2] was found to be 50%.
With `Cc1cc(/N=N/c2ccc(S(=O)(=O)O)cc2)c(N)c(/N=N/c2ccc(S(=O)(=O)O)cc2)c1N`, in experiment [2], the inhibition was found to be 45%.
The same measure, in the same setting: the figure for `Nc1nc(SCc2ccccc2)c(N)c(SCc2ccccc2)n1` is 48%; for `COc1cc(C2C(C(=O)c3ccc(Cl)cc3)=C(O)C(=O)N2Cc2cccnc2)cc(OC)c1OC` (configuration not stated) it is 20%.
In the case of `CCOC(=O)C(=O)Nc1nc2ccc([N+](=O)[O-])cc2s1`, in experiment [1], the negative logarithm of the IC50 (pIC50) is 4.86. The inhibition in experiment [2] is 39%.
As to `O=[N+]([O-])c1ccc(Nc2cc(Nc3cccc(O)c3)c3nonc3c2[N+](=O)[O-])c(O)c1`, in experiment [1], the negative logarithm of the IC50 (pIC50) was 4.92. For the same molecule, the inhibition in experiment [2] was 46%. The result in experiment [5] was Active. Further, in experiment [6], the inhibition at 25 µg/mL was found to be 100%.
For `O=C(NNC(=O)c1cc([N+](=O)[O-])cc([N+](=O)[O-])c1Br)Nc1ccccc1`, the negative-log IC50 (pIC50) in experiment [1] is 5.26. Also, in experiment [2], the inhibition is 71%.
For `Oc1c(Cl)c(Cl)c(Cl)c(Cl)c1Cl` [PENTACHLOROPHENOL], in experiment [4], the pKi was 4.30.
Still for that read-out and setting: the figure for `O=[N+]([O-])c1ccc(O)c([N+](=O)[O-])c1` [2,4-DINITROPHENOL] is 4.30.
